Tests used:
HT-29 monolayer culture = test: Cell proliferation; type: cell-based, human; conditions: MTT, 60-72 h
Method in brief: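 HT-29 cells kept as monolayers in DMEM:F-12 with 10% FBS and 1% penicillin/streptomycin, passaged before 70% confluence. About 2.5 × 10³ cells/well were incubated overnight (37 °C, 5% CO₂), then exposed to test compound for 60–72 h. MTT (5 mg/mL stock in PBS) was added for 2–3 h and crystals dissolved in DMSO. A590 was read and growth expressed as percent of vehicle; ≥3 replicates.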

[1] = tested on: pooled normal human plasma; test: Human plasma clotting time; type: biochemical; conditions: ∼34 to ∼68 s
Method in brief: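 APTT was run in a fibrometer by one-stage recalcification. Test compound was mixed with citrated pooled normal human plasma and prewarmed APTT reagent (ellagic acid). After 4 min at 37 °C, clotting was started with prewarmed 25 mM CaCl₂ and time to clot recorded. A quadratic trend line fitted to the data gave the concentration doubling clotting time.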

[2] = Mouse tail bleeding study; type: in vivo, wild-type ICR mice; conditions: IV; NSGMs 1–100 mg/kg, enoxaparin 224 μg/kg
[3] = tested on: CD133+/CXCR4+ (Dual Hi) HT-29 xenografts; test: Dual Hi HT-29 xenograft after FUOX enrichment, IP G5C or FUOX; type: in vivo, NCr nude mice; conditions: G5C 100 mg/kg IP; FUOX IP weekly
Method in brief: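 1 × 10⁵ FACS-sorted CD133⁺/CXCR4⁺ HT-29 cells were injected subcutaneously into NCr nude mice. Palpable tumors were enriched in vivo with 25 mg/kg 5-fluorouracil plus 2 mg/kg oxaliplatin IP weekly for 3 weeks. Mice were then randomized to vehicle, the same regimen continued, or test compound 100 mg/kg IP three times/week (14 doses). Tumors (n = 2/group) were dissociated into single cells and 1–3° spheroids (50–150 μm) counted in low-adhesion EGF/FGF stem cell medium.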

[4] = Preliminary half-life experiments; type: in vivo; conditions: data not shown

CC(C)CCC[C@@H](C)[C@H]1CC[C@H]2[C@@H]3CC=C4C[C@@H](OCCCCCOc5cc(-c6oc7cc(OS(=O)(=O)[O-])cc(OCCCOc8cc(OS(=O)(=O)[O-])cc9oc(-c%10ccc(OS(=O)(=O)[O-])c(OS(=O)(=O)[O-])c%10)c(OS(=O)(=O)[O-])c(=O)c89)c7c(=O)c6OS(=O)(=O)[O-])ccc5OS(=O)(=O)[O-])CC[C@]4(C)[C@H]3CC[C@]12C.[Na+].[Na+].[Na+].[Na+].[Na+].[Na+].[Na+] [G5C, Sodium 4-(5-(3-((2-(3-((5-(((8S,9S,10R,13R,14S,17R)-10,13-Dimethyl-17-((R)-6-methylheptan-2-yl)-2,3,4,7,8,9,10,11,12,13,14,15,16,17-tetradecahydro-1H-cyclopenta[a]phenanthren-3-yl)oxy)pentyl)oxy)-4-(sulfonatooxy)phenyl)-4-oxo-3,7-bis(sulfonatooxy)-4H-chromen-5-yl)oxy)propoxy)-4-oxo-3,7-bis(sulfonatooxy)-4H-chromen-2-yl)-1,2-phenylene Bis(sulfate)]
cytotoxicity under monolayer conditions (HT-29 monolayer culture): essentially benign toward monolayer cancer cell culture even at ∼400 μM
concentration required for 2-fold increase in APTT [1]: ~200 µM
blood loss, tail bleeding [2]: did not exhibit much tail bleeding phenotype
ex vivo 3° spheroid growth from xenograft cells [3]: maintain inhibition
increase in half-life over G2.2 [4]: ~50%
